# Ecoli tolC: growth inhibitors of E. coli BW25113 tolC mutant; OD615; growth inhibition, % at 10 µM (by protocol); 65,000 tested, 2.2% active;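 active means growth inhibition at or above a cutoff equal to the mean over every tested compound plus 3 SD, cut at about 60% in these data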;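 further: growth measured after 20 h incubation at 37 °C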
#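 signal = optical density read at 615 nm | test system = E. coli ΔtolC::kan strain BW25113 | timing = 20 h compound exposure of bacteria at 37 °C | buffer or medium = LB medium plus 50 µg/mL kanamycin | compound dosing = 10 µM final, single dose | evaluation = % inhibition of E. coli growth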
# CYP2C9 inhib: inhibitors of human CYP2C9 | P11712 | CYP2C9 Supersomes, luciferin-H conversion, luminescence | inhibition, % at 5 µM | 96,000 tested, 20% active | AID 777;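 active means blocking of liver enzyme CYP2C9 beyond about 50% at 5 µM, limit read from the data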
# CYP2C19 inh: blocks human cytochrome P450 2C19 | P33261 | CYP2C19 Supersomes, luciferin-H EGE luminescence, 30 min | inhibition, % at 5 µM | 96,000 tested, 21% active | AID 778;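 active means CYP2C19 inhibition above a set limit at 5 µM in the primary screen, cut at about 50% in these data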;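 further: plate controls were negative control wells for no effect and 2.5 mM tranylcypromine positive control for full effect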
# Target sequence (P33261 whole entry, looked up): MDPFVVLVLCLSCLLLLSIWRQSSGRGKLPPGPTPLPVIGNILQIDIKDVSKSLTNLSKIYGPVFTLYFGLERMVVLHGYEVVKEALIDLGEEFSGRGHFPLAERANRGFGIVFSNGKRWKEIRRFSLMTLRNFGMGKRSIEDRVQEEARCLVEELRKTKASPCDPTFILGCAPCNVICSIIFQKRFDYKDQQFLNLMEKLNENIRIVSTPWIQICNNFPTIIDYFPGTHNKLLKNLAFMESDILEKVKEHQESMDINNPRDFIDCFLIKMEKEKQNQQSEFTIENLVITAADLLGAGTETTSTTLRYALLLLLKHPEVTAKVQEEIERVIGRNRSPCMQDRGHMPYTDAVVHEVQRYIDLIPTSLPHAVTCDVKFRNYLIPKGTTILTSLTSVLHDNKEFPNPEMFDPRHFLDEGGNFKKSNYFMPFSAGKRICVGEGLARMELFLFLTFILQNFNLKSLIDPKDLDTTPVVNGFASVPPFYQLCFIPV
# E coli WT exp: E. coli BW25113 growth inhibition, expanded screen; OD600 absorbance; growth inhibition, % at 100 µM; 98,000 tested, 0.15% active; AID 710;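 active means growth inhibition above about 50% at one test dose, limit read from the data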;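 further: growth measured after 20 h incubation at 37 °C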
# CYP2C19 activ: cytochrome P450 2C19 (human) activation. P33261. recombinant CYP2C19, luciferin-H EGE luminescence; stronger effect = higher value; 0 = fully inhibited enzyme, 1 = untreated enzyme. activation factor at 5 µM. 96,000 tested, under 10 active. AID 1025;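 active means activation factor of at least 2 at 5 µM in the primary screen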;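 further: 0 = wells with 2.5 mM tranylcypromine and 1 = vehicle-only wells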
# CYP2C9 act: CYP2C9 (human) activation. P11712. recombinant CYP2C9, luciferin-H conversion, luminescence; stronger effect = higher value; factor 1 = untreated enzyme, 0 = blocked. activation factor at 5 µM. 96,000 tested, 1.4% active. AID 1024;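 active means activation factor of 2 or more for CYP2C9 at a 5 µM dose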;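 further: 0 = sulfaphenazole-blocked wells and 1 = vehicle-only wells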
# * marks the source's active call; other numbers are inactive results; x = no result shown. An excerpt weighted towards active compounds, which were near 29% of everything screened.
SMILES,Ecoli tolC,CYP2C9 inhib,CYP2C19 inh,E coli WT exp,CYP2C19 activ,CYP2C9 act
O=C(CSc1nnc(-c2ccccn2)n1Cc1ccccc1)NC1CCCC1,13,33,38,4,0.6,0.7
Cn1c(=O)[nH]c(=O)c2c1nc(SCCN1CCOCC1)n2Cc1ccccc1,-5,2,-9,-2,1.1,1
Cc1ccc(NC(=O)CN(C)S(=O)(=O)c2cccs2)cc1F,-2,32,69*,1,0.3,0.7
CN1CC(c2ccccc2)C2(SC(=S)N(Cc3ccco3)C2=O)C12C(=O)Nc1ccccc12 (stereo not given),x,95*,96*,-10,0,0
O=C(CN1C(=O)c2ccccc2S1(=O)=O)Nc1ccc(S(=O)(=O)N2CCCCC2)cc1,4,62*,3,-2,1,0.4
CC(C)CNC(=S)NNC(=O)c1csc2ccccc12,x,-8,24,13,0.8,1.1
Cc1ccccc1NC(=O)N1CCCC(c2nc(-c3ccc(C(C)C)cc3)no2)C1 (stereo not given),45,70*,19,20,0.8,0.3
c1ccc(OCCSc2nnnn2-c2ccccc2)cc1,49,36,11,-3,0.9,0.6
COc1ccc(C(=O)N2CCN(c3cccc(Cl)c3)CC2)c(OC)c1,8,69*,87*,-3,0.1,0.3
CCC1(CC)NC(=O)N(CC(=O)Nc2sc3c(c2C(N)=O)CCC3)C1=O,-1,74*,39,-12,0.6,0.3
O=C(CSc1n[nH]c(-c2ccccc2Br)n1)NC(=O)NCc1ccco1,4,59*,36,-1,0.6,0.4
CCCc1cc(=O)[nH]c(SCCOc2ccc(OCC)cc2)n1,x,32,26,-10,0.7,0.7
COc1cc2c(cc1OC)C(c1cc3cc(OC)c(OC)cc3[nH]c1=O)N(C(=O)C1CC1)CC2 (stereo not given),-1,61*,25,2,0.7,0.4
O=[N+]([O-])c1ccc(N2CCCC2)cc1NC(c1ccccc1)c1ccccc1,x,30,9,-20,0.9,0.7
Cc1n[nH]c(C)c1S(=O)(=O)N1CCCC(C(=O)N2CCN(c3ccc(Cl)cc3)CC2)C1 (stereo not given),33,33,35,-1,0.6,0.7
CC(=O)NC(CCS(C)(=O)=O)C(=O)Nc1cccc(C(C)=O)c1 (stereo not given),-5,-4,-3,-2,1,1
Nc1nnc(SCCOc2ccccc2)s1,7,63*,87*,14,0.1,0.4
CCOC(=O)CCCc1sc(N)nc1-c1[nH]c(=O)[nH]c1C,-14,-4,-17,3,1.2,1
C=CCn1c(SCC(=O)NCC2CCCO2)nc2scc(-c3ccco3)c2c1=O (stereo not given),23,81*,78*,1,0.2,0.2
O=C(CSc1nc2ccccc2[nH]1)Nc1ccc2c(c1)OCCO2,29,72*,38,26,0.6,0.3
Cc1ccc(SCc2[nH]nc3c2C(c2ccco2)C(C#N)=C(N)O3)cc1 (stereo not given),11,38,13,2,0.9,0.6
CCOc1ccc(NC(=O)CSc2nnc(-c3ccco3)n2C)cc1,-11,12,3,-1,1,0.9
CCC(=O)N1c2ccc(S(=O)(=O)CCC(=O)NCCC3=CCCCC3)cc2CC1C (stereo not given),-3,61*,21,5,0.8,0.4
c1coc(CN2CCN(C(c3cccs3)c3nnnn3C3CCCC3)CC2)c1 (stereo not given),x,21,28,-10,0.7,0.8
CCOC(=O)/C=C1\SCC(=O)N1CC(=O)NC12CC3CC(CC(C3)C1)C2,x,13,19,6,0.8,0.9
SMILES,Ecoli tolC,CYP2C9 inhib,CYP2C19 inh,E coli WT exp,CYP2C19 activ,CYP2C9 act
COc1ccc(-c2nnc(SCC(=O)Nc3ccc(C)cc3)n2C)cc1,x,40,29,-7,0.7,0.6
CCOC(=O)c1ccc(NC(=O)CC2SC(=NC)N(C)C2=O)cc1 (stereo not given),3,15,27,6,0.7,0.9
COC(=O)C(C)Sc1nc(-c2ccc(OC)cc2)nc2c1c(=O)n(C)c(=O)n2C (stereo not given),7,x,x,x,x,x
Cn1c(=O)c2cc(S(=O)(=O)NC(C(=O)N3CCCCCC3)c3ccccc3)ccc2n(C)c1=O (stereo not given),2,41,47,7,0.5,0.6
CN1CCN(C2=C(Cl)C(=O)N(CCc3ccccc3)C2=O)CC1,-7,14,56*,12,0.4,0.9
Cc1ccc(CNC(=O)c2cccc(S(C)(=O)=O)c2)cc1,x,3,14,1,0.9,1

# Bioassay records deposited in PubChem BioAssay by several laboratories.
